Reference: ChEMBL document CHEMBL2069201, “N-Benzoyl anthranilic acid derivatives as selective inhibitors of aldo-keto reductase AKR1C3” (Bioorg Med Chem Lett, 2012)
Changes are numbered by the printed parent chain. The source made the active and inactive calls. The calls are words filed in the database; no cut-off is given here.

Key:
[1] = biological target: T1, Aldo-keto reductase family 1 member C1 (Homo sapiens) (UniProt Q04828); assay: Inhibition of recombinant AKR1C1 using 1-acenaphthenol as substrate at 10 uM by spectrophotometry
T1 sequence (whole entry): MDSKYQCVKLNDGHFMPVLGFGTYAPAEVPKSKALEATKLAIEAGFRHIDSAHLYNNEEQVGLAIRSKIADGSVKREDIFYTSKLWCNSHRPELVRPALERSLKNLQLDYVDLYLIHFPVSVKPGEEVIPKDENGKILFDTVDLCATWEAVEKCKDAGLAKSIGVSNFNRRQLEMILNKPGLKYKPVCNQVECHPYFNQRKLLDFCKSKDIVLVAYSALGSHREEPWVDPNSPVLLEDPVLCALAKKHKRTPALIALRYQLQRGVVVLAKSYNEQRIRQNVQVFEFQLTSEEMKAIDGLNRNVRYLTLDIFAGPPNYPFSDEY
Summary of the method: (§1)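 Oxidation of 1-acenaphthenol was run with 2.3 mM NAD+ in 100 mM phosphate pH 9.0 containing 0.005% Triton X-114 and 5% DMSO. Substrate/enzyme were 30 µM/0.1 µM for AKR1C1, 60 µM/0.3 µM for AKR1C2 and 100 µM/1.5 µM for AKR1C3. NADH rise was read at 340 nm from initial velocities. […] Mean of two experiments.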

[2] = biological target: T2, Aldo-keto reductase family 1 member C3 (Homo sapiens) (UniProt P42330); assay: Inhibition of recombinant AKR1C3 using 1-acenaphthenol as substrate at 10 uM by spectrophotometry; summary of the method: as §1
T2 sequence (whole entry): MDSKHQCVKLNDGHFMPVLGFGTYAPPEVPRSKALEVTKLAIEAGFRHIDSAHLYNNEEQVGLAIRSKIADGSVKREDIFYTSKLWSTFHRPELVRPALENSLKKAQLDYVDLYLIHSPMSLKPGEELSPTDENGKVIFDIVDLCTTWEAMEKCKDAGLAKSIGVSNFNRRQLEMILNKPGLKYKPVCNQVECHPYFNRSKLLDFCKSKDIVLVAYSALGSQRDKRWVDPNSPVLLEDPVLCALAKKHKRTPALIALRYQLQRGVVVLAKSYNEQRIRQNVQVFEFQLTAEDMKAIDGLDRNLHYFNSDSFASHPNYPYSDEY

[3] = biological target: T3, Aldo-keto reductase family 1 member C2 (Homo sapiens) (UniProt P52895); assay: Inhibition of recombinant AKR1C2 using 1-acenaphthenol as substrate at 10 uM by spectrophotometry; summary of the method: as §1
T3 sequence (whole entry): T1 sequence (whole entry) with T38V, R47H, L54V, C87S, V151M, R170H, Q172L

[4] = biological target: T4, Aldo-keto reductase family 1 member C4 (Homo sapiens, UniProt P17516); assay: Inhibition of recombinant AKR1C4 using S-tetralol as substrate by fluorimetry
T4 sequence (P17516 whole entry): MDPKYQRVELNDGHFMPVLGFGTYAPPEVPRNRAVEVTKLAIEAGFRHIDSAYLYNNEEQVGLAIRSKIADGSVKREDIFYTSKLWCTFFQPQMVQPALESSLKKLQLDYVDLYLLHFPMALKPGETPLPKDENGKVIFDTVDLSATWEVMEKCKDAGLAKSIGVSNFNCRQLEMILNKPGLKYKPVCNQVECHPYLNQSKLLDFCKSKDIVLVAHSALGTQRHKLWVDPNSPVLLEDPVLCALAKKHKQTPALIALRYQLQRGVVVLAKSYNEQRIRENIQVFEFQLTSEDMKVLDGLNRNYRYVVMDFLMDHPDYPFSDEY
Summary of the method: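 Continuous NADP+-dependent oxidation of S-tetralol, read as NADPH fluorescence at 340/460 nm. Buffer was 100 mM phosphate pH 7.0 with 200 µM NADP+ and 4% DMSO. Initial velocities were fitted to give IC50. Mean of two independent experiments.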

[5] = biological target: T5, Aldo-keto reductase family 1 member C2 (Homo sapiens, UniProt P52895); assay: Inhibition of recombinant AKR1C2 using S-tetralol as substrate by fluorimetry
T5 sequence (P52895 whole entry): T1 sequence (whole entry) with T38V, R47H, L54V, C87S, V151M, R170H, Q172L
Summary of the method: (§2)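 Continuous NADP+-dependent oxidation of S-tetralol, read as NADPH fluorescence at 340/460 nm. Buffer was 100 mM phosphate pH 7.0 with 200 µM NADP+ and 4% DMSO. […] Enzyme was 111, 86, 95 and 184 nM respectively. Initial velocities were fitted to give IC50. Mean of two independent experiments.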

Homo sapiens [6] = organism: Homo sapiens; assay: Selectivity ratio of IC50 for AKR1C4 to AKR1C3
Summary of the method: (§3)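 Fold selectivity for AKR1C3 was calculated from IC50 values of the secondary assay. That assay followed fluorimetric NADP+-dependent S-tetralol oxidation at pH 7.0, with substrate at each isoform's Km.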

Homo sapiens [7] = organism: Homo sapiens; assay: Selectivity ratio of IC50 for AKR1C1 to AKR1C3; summary of the method: as §3
Homo sapiens [8] = organism: Homo sapiens; assay: Selectivity ratio of IC50 for AKR1C2 to AKR1C3; summary of the method: as §3
[9] = biological target: T6, Aldo-keto reductase family 1 member C3 (Homo sapiens, UniProt P42330); assay: Inhibition of recombinant AKR1C3 using 1-acenaphthenol as substrate by spectrophotometry; summary of the method: as §1
T6 sequence (P42330 whole entry): T2 sequence (whole entry)

[10] = biological target: T6, Aldo-keto reductase family 1 member C3; assay: Inhibition of recombinant AKR1C3 using S-tetralol as substrate by fluorimetry; summary of the method: as §2
[11] = biological target: T7, Aldo-keto reductase family 1 member C1 (Homo sapiens, UniProt Q04828); assay: Inhibition of recombinant AKR1C1 using S-tetralol as substrate by fluorimetry; summary of the method: as §2
T7 sequence (Q04828 whole entry): T1 sequence (whole entry)

[12] = biological target: T5, Aldo-keto reductase family 1 member C2; assay: Inhibition of recombinant AKR1C2 using 1-acenaphthenol as substrate by spectrophotometry; summary of the method: as §1
[13] = biological target: T7, Aldo-keto reductase family 1 member C1; assay: Inhibition of recombinant AKR1C1 using 1-acenaphthenol as substrate by spectrophotometry; summary of the method: as §1

| SMILES | inhibition [1] | inhibition [2] | inhibition [3] | IC50 [4] | IC50 [5] | Ratio IC50 (Homo sapiens [6]) | Ratio IC50 (Homo sapiens [7]) | Ratio IC50 (Homo sapiens [8]) | IC50 [9] | IC50 [10] | IC50 [11] | IC50 [12] | IC50 [13] |
| --- | --- | --- | --- | --- | --- | --- | --- | --- | --- | --- | --- | --- | --- |
| O=C(Nc1ccc(O)cc1C(=O)O)c1cccc([N+](=O)[O-])c1 | inactive | 1.9% | 31.6% | – | – | – | – | – | – | – | – | – | – |
| COc1cc(NC(=O)c2cccc(O)c2)c(C(=O)O)cc1OC | 11.8% | 70.2% | 29.4% | 50.9 µM | 30 µM | 18 | 30 | 10 | 5.2 µM | 2.9 µM | 86.3 µM | – | – |
| COc1cc(NC(=O)c2cccc([N+](=O)[O-])c2)c(C(=O)O)cc1OC | 22.2% | 3.5% | inactive | – | – | – | – | – | – | – | – | – | – |
| Nc1cccc(C(=O)Nc2ccccc2C(=O)O)c1 | 8% | inactive | inactive | – | – | – | – | – | – | – | – | – | – |
| O=C(Nc1ccc(Br)cc1C(=O)O)c1ccc(F)c([N+](=O)[O-])c1 | 53.2% | 5.6% | 33.6% | – | – | – | – | – | – | – | – | 15.6 µM | 8.4 µM |
| O=C(Nc1ccc(Cl)cc1C(=O)O)c1cccc(O)c1 | 17.4% | 77.8% | 6.7% | 20.1 µM | 50.2 µM | 65 | 164 | 162 | 2.2 µM | 0.31 µM | 50.8 µM | – | – |
| CCCCOc1cc(C(=O)Nc2ccccc2C(=O)O)ccc1[N+](=O)[O-] | 70.8% | 47.2% | 58.3% | – | – | – | – | – | 7.5 µM | – | – | 6.5 µM | 3.2 µM |
| Nc1cccc(C(=O)Nc2ccc(O)cc2C(=O)O)c1 | 9.7% | 5.6% | 28.7% | – | – | – | – | – | – | – | – | – | – |
| O=C(Nc1ccccc1C(=O)O)c1cccc(O)c1 | inactive | 42.1% | inactive | – | 48.1 µM | > 19 | > 19 | 9 | 12.7 µM | 5.19 µM | > 100 µM | – | – |
| Cc1cc(Cl)cc(C(=O)O)c1NC(=O)c1cccc([N+](=O)[O-])c1 | inactive | inactive | 22.5% | – | – | – | – | – | – | – | – | – | – |
| CCCCOc1cccc(C(=O)Nc2ccc(Br)cc2C(=O)O)c1 | 65.9% | 30.4% | 70.5% | – | – | – | – | – | – | – | – | 4.9 µM | 4.9 µM |
| O=C(Nc1ccc(Cl)cc1C(=O)O)c1cccc([N+](=O)[O-])c1 | inactive | 3.4% | 23.4% | – | – | – | – | – | – | – | – | – | – |
| CCOc1cccc(C(=O)Nc2ccc(Br)cc2C(=O)O)c1 | 31.9% | 19.1% | 36.8% | – | – | – | – | – | – | – | – | 17.1 µM | 20.6 µM |
| O=C(Nc1ccc(Br)cc1C(=O)O)c1cccc(O)c1 | 21.6% | 89.6% | 16.7% | 30.3 µM | 63 µM | 86 | 286 | 180 | 1.9 µM | 0.35 µM | 100 µM | – | – |
| COc1cc(NC(=O)c2cccc(N)c2)c(C(=O)O)cc1OC | 18% | 5.6% | 20.2% | – | – | – | – | – | – | – | – | – | – |
| O=C(Nc1ccc([N+](=O)[O-])cc1C(=O)O)c1cccc(O)c1 | 11.8% | 87.9% | 10.4% | – | 41.6 µM | – | – | – | 2.6 µM | 0.84 µM | 35.2 µM | – | – |
